From ChEMBL document CHEMBL1136726, “Synthesis and characterization of iodine-123 labeled 2beta-carbomethoxy-3beta-(4'-((Z)-2-iodoethenyl)phenyl)nortropane. A ligand for in vivo imaging of serotonin transporters by single-photon-emission tomography” (J Med Chem, 2003)

Legend:
Format in all cases: ADME, organism-based
Rattus norvegicus [1] = assay: Distribution of radioactivity in rat brain region cerebellum 60 min after intravenous administration of iodine labeled compound in presence of RTI-113 blocker in study 2; details: in vivo, 1 h
Outline: (§1)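 Male Sprague–Dawley rats (250–300 g), ketamine-anesthetized. Blocker (2 mg/kg) or none was given iv 15 min before tail-vein radioligand (10 µCi in 0.2 mL 10% EtOH/saline). Rats were killed at 60 min with im pentobarbital. Brain regions were dissected, weighed and gamma-counted. % dose/g was taken from decay-corrected, background-subtracted counts versus the injected dose.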

Rattus norvegicus [2] = assay: Distribution of radioactivity in rat brain region frontal cortex 60 min after intravenous administration of iodine labeled compound in absence of blocker in study 1; details: in vivo, 1 h; outline: as §1
Rattus norvegicus [3] = assay: Distribution of radioactivity in rat brain region frontal cortex 60 min after intravenous administration of iodine labeled compound in absence of blocker in study 2; details: in vivo, 1 h; outline: as §1
Rattus norvegicus [4] = assay: Distribution of radioactivity in rat kidney 30 min after intravenous administration of iodine labeled compound; details: in vivo, 0.5 h
Outline: (§2)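 Tail-vein injection of [123I]ZIENT (10 μCi in 0.2 mL 10% EtOH/0.9% NaCl, then 0.4 mL saline flush) into ketamine-anaesthetised male Sprague–Dawley rats (225–300 g). Animals were killed by cardiac excision at set times. Organs were excised, rinsed, blotted, weighed and gamma-counted. % dose/g was calculated against diluted aliquots of injectate. Mean ± SE, n=4–5.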

Rattus norvegicus [5] = assay: Ratio of distribution of radioactivity in rat brain region prefrontal cortex and cerebellum 60 min after intravenous administration of iodine labeled compound in presence of RTI-113 blocker in study 1; details: in vivo, 1 h
Rattus norvegicus [6] = assay: Distribution of radioactivity in rat brain region pons 60 min after intravenous administration of iodine labeled compound in presence of RTI-113 blocker in study 1; details: in vivo, 1 h; outline: as §1
Rattus norvegicus [7] = assay: Distribution of radioactivity in rat brain region striatum 60 min after intravenous administration of iodine labeled compound in absence of blocker in study 1; details: in vivo, 1 h
Outline: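 Male Sprague–Dawley rats (250–300 g), ketamine-anaesthetised, received [123I]ZIENT (10 μCi) in 0.2 mL 10% ethanol/0.9% NaCl via the tail vein. […] Rats were killed at 60 min with pentobarbital, brain regions dissected and gamma-counted. Values are % dose/g from decay-corrected, background-subtracted counts against the diluted injected dose.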

Rattus norvegicus [8] = assay: Ratio of distribution of radioactivity in rat brain striatum and cerebellum 120 min after intravenous administration of iodine labeled compound; details: in vivo, 2 h
Outline: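 Male Sprague–Dawley rats (225–300 g), ketamine anesthesia, injected via tail vein with [123I]ZIENT (10 μCi in 0.2 mL 10% EtOH/0.9% NaCl, 0.4 mL saline flush). Killed at 5, 30, 60 or 120 min. Striatum and cerebellum dissected, weighed, γ-counted. Decay-corrected %injected dose/g taken against diluted injectate. Ratio is striatum over cerebellum. Four or five rats per time point, mean ± standard error.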

Rattus norvegicus [9] = assay: Ratio of distribution of radioactivity in rat brain region hypothalamus and cerebellum 60 min after intravenous administration of iodine labeled compound in presence of reboxetine blocker in study 2; details: in vivo, 1 h
Rattus norvegicus [10] = assay: Distribution of radioactivity in rat brain region hypothalamus 60 min after intravenous administration of iodine labeled compound in presence of fluvoxamine blocker in study 1; details: in vivo, 1 h; outline: as §1
Rattus norvegicus [11] = assay: Distribution of radioactivity in rat brain prefrontal cortex 30 min after intravenous administration of iodine labeled compound; details: in vivo, 0.5 h
Outline: (§3)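 Male Sprague–Dawley rats (225–300 g) under ketamine received 10 µCi radioligand iv (tail vein) in 10% EtOH/saline. Hypothalamus, prefrontal cortex, striatum, pons and cerebellum were dissected, weighed and gamma-counted. % injected dose/g was taken from decay-corrected counts versus diluted dose. Mean ± SE and range, n=5 (5, 30 min) or 4 (60, 120 min).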

Rattus norvegicus [12] = assay: Ratio of distribution of radioactivity in rat brain region pons and cerebellum 60 min after intravenous administration of iodine labeled compound in presence of reboxetine blocker in study 2; details: in vivo, 1 h
Rattus norvegicus [13] = assay: Distribution of radioactivity in rat liver 5 min after intravenous administration of iodine labeled compound; details: in vivo; outline: as §2
Rattus norvegicus [14] = assay: Distribution of radioactivity in rat lung 60 min after intravenous administration of iodine labeled compound; details: in vivo, 1 h; outline: as §2
Rattus norvegicus [15] = assay: Distribution of radioactivity in rat muscle tissue 120 min after intravenous administration of iodine labeled compound; details: in vivo, 2 h; outline: as §2
Rattus norvegicus [16] = assay: Distribution of radioactivity in rat muscle tissue 60 min after intravenous administration of iodine labeled compound; details: in vivo, 1 h; outline: as §2
Rattus norvegicus [17] = assay: Ratio of distribution of radioactivity in rat brain region hypothalamus and cerebellum 60 min after intravenous administration of iodine labeled compound in absence of blocker in study 2; details: in vivo, 1 h
Rattus norvegicus [18] = assay: Ratio of distribution of radioactivity in rat brain region hypothalamus and cerebellum 60 min after intravenous administration of iodine labeled compound in presence of fluvoxamine blocker in study 1; details: in vivo, 1 h
Rattus norvegicus [19] = assay: Ratio of distribution of radioactivity in rat brain region pons and cerebellum 60 min after intravenous administration of iodine labeled compound in absence of blocker in study 2; details: in vivo, 1 h
Rattus norvegicus [20] = assay: Distribution of radioactivity in rat brain region prefrontal cortex 60 min after intravenous administration of iodine labeled compound in absence of blocker in study 1; details: in vivo, 1 h; outline: as §1
Rattus norvegicus [21] = assay: Distribution of radioactivity in rat brain hypothalamus 60 min after intravenous administration of iodine labeled compound; details: in vivo, 1 h; outline: as §3

## COC(=O)[C@@H]1C2CCC(C[C@@H]1c1ccc(/C=C\I)cc1)N2 (stereo partly specified)
Rattus norvegicus [1]
  Distribution (dose/g): 0.25%
Rattus norvegicus [2]
  Distribution (dose/g): 0.75%
Rattus norvegicus [3]
  Distribution (dose/g): 0.59%
Rattus norvegicus [4]
  Distribution (dose/g): 0.49%
Rattus norvegicus [5]
  Distribution (dose/g): 3.12%
Rattus norvegicus [6]
  Distribution (dose/g): 0.56%
Rattus norvegicus [7]
  Distribution (dose/g): 0.76%
Rattus norvegicus [8]
  Distribution (dose/g): 4%
Rattus norvegicus [9]
  Distribution (dose/g): 2.83%
Rattus norvegicus [10]
  Distribution (dose/g): 0.31%
Rattus norvegicus [11]
  Distribution (dose/g): 0.82%
Rattus norvegicus [12]
  Distribution (dose/g): 2.35%
Rattus norvegicus [13]
  Distribution (dose/g): 0.38%
Rattus norvegicus [14]
  Distribution (dose/g): 1.41%
Rattus norvegicus [15]
  Distribution (dose/g): 0.17%
Rattus norvegicus [16]
  Distribution (dose/g): 0.2%
Rattus norvegicus [17]
  Distribution (dose/g): 3.95%
Rattus norvegicus [18]
  Distribution (dose/g): 1.82%
Rattus norvegicus [19]
  Distribution (dose/g): 2.79%
Rattus norvegicus [20]
  Distribution (dose/g): 0.93%
Rattus norvegicus [21]
  Distribution (dose/g): 0.77%
